Laboratory results taken from ChEMBL document CHEMBL3822397, “Synthesis and bioevaluation of novel benzodipyranone derivatives as P-glycoprotein inhibitors for multidrug resistance reversal agents” (Eur J Med Chem, 2016).
Calls of active or inactive are those of the source. The rule behind the calls is not given here.

What was measured:
[1] = target: T1, ATP-dependent translocase ABCB1 (Homo sapiens, UniProt P08183); test: Inhibition of full length human ABCB1 expressed in Flp-In-293 cells at 2.5 uM incubated for 30 mins by calcein-AM uptake assay relative to control; type: cell-based; conditions: 0.5 h
T1 sequence (P08183 whole entry): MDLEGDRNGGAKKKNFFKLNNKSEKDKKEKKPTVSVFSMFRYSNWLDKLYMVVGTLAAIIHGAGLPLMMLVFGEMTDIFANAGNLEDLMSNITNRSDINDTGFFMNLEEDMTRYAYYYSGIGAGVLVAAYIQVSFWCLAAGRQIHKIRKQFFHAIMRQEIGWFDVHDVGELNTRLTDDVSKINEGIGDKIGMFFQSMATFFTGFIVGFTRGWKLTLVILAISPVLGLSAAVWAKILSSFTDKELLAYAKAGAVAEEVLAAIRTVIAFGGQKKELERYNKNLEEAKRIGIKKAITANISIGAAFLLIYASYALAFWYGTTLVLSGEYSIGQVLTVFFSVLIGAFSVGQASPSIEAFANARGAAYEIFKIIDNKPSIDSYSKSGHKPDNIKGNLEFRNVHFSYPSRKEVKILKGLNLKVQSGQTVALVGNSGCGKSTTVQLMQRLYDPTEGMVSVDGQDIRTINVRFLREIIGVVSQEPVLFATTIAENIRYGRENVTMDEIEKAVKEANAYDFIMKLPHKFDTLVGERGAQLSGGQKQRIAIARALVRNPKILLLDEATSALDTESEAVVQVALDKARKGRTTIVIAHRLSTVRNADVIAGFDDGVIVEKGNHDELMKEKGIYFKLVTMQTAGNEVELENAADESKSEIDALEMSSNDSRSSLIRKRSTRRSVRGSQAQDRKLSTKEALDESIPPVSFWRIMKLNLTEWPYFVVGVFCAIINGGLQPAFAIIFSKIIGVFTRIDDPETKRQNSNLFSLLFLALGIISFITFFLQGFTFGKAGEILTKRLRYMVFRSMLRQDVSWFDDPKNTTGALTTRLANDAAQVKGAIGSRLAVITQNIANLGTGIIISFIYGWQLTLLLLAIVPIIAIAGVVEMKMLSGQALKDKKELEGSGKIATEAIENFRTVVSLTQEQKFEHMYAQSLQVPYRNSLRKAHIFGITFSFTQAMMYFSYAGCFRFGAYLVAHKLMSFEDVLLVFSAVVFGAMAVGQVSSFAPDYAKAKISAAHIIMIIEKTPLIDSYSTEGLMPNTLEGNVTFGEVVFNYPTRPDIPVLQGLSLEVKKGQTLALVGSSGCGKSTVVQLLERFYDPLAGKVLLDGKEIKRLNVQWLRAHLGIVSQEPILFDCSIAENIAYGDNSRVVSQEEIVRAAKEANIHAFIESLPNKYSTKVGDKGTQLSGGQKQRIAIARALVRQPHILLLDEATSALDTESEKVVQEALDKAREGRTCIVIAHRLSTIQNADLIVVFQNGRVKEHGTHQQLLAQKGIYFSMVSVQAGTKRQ

[2] = target: T1, ATP-dependent translocase ABCB1; test: Inhibition of full length human ABCB1 expressed in Flp-In-293 cells at 5 uM incubated for 30 mins by calcein-AM uptake assay relative to control; type: cell-based; conditions: 0.5 h
HEK293 [3] = test: Potentiation of paclitaxel-induced cytotoxicity in Flp-In-293 cells assessed as reduction in paclitaxel IC50 at 8 uM after 72 hrs by SRB assay relative to control; type: functional, Homo sapiens
HEK293 [4] = test: Potentiation of paclitaxel-induced cytotoxicity in Flp-In-293 cells assessed as reduction in paclitaxel IC50 at 10 uM after 72 hrs by SRB assay relative to control; type: functional, Homo sapiens
HEK293 [5] = test: Potentiation of vincristine-induced cytotoxicity in Flp-In-293 cells assessed as reduction in vincristine IC50 at 8 uM after 72 hrs by SRB assay relative to control; type: functional, Homo sapiens
HEK293 [6] = test: Potentiation of vincristine-induced cytotoxicity in Flp-In-293 cells assessed as reduction in vincristine IC50 at 10 uM after 72 hrs by SRB assay relative to control; type: functional, Homo sapiens
HEK293 [7] = test: Potentiation of doxorubicin-induced cytotoxicity in Flp-In-293 cells assessed as reduction in doxorubicin IC50 at 8 uM after 72 hrs by SRB assay relative to control; type: functional, Homo sapiens
HEK293 [8] = test: Potentiation of doxorubicin-induced cytotoxicity in Flp-In-293 cells assessed as reduction in doxorubicin IC50 at 10 uM after 72 hrs by SRB assay relative to control; type: functional, Homo sapiens
[9] = target: T1, ATP-dependent translocase ABCB1; test: Inhibition of full length human ABCB1 expressed in Flp-In-293 cells assessed as potentiation of paclitaxel-induced cytotoxicity at 10 uM after 72 hrs by SRB assay relative to control; type: cell-based
[10] = target: T1, ATP-dependent translocase ABCB1; test: Inhibition of full length human ABCB1 expressed in Flp-In-293 cells assessed as potentiation of paclitaxel-induced cytotoxicity at 8 uM after 72 hrs by SRB assay relative to control; type: cell-based
[11] = target: T1, ATP-dependent translocase ABCB1; test: Inhibition of full length human ABCB1 expressed in Flp-In-293 cells assessed as potentiation of vincristine-induced cytotoxicity at 8 uM after 72 hrs by SRB assay relative to control; type: cell-based
[12] = target: T1, ATP-dependent translocase ABCB1; test: Inhibition of full length human ABCB1 expressed in Flp-In-293 cells assessed as potentiation of vincristine-induced cytotoxicity at 10 uM after 72 hrs by SRB assay relative to control; type: cell-based
[13] = target: T1, ATP-dependent translocase ABCB1; test: Inhibition of full length human ABCB1 expressed in Flp-In-293 cells assessed as potentiation of doxorubicin-induced cytotoxicity at 8 uM after 72 hrs by SRB assay relative to control; type: cell-based
[14] = target: T1, ATP-dependent translocase ABCB1; test: Inhibition of full length human ABCB1 expressed in Flp-In-293 cells assessed as potentiation of doxorubicin-induced cytotoxicity at 10 uM after 72 hrs by SRB assay relative to control; type: cell-based
[15] = Potentiation of paclitaxel-induced cytotoxicity in human HeLaS3 assessed as reduction in paclitaxel IC50 at 8 uM after 72 hrs by SRB assay relative to control; type: functional, HeLa S3
[16] = Potentiation of paclitaxel-induced cytotoxicity in human HeLaS3 assessed as reduction in paclitaxel IC50 at 10 uM after 72 hrs by SRB assay relative to control; type: functional, HeLa S3
[17] = Potentiation of vincristine-induced cytotoxicity in human HeLaS3 assessed as reduction in vincristine IC50 at 8 uM after 72 hrs by SRB assay relative to control; type: functional, HeLa S3
[18] = Potentiation of vincristine-induced cytotoxicity in human HeLaS3 assessed as reduction in vincristine IC50 at 10 uM after 72 hrs by SRB assay relative to control; type: functional, HeLa S3
[19] = target: T1, ATP-dependent translocase ABCB1; test: Inhibition of ABCB1 in human KBVIN cells assessed as potentiation of paclitaxel-induced cytotoxicity at 8 uM after 72 hrs by SRB assay relative to control; type: cell-based
[20] = target: T1, ATP-dependent translocase ABCB1; test: Inhibition of ABCB1 in human KBVIN cells assessed as potentiation of paclitaxel-induced cytotoxicity at 10 uM after 72 hrs by SRB assay relative to control; type: cell-based
[21] = target: T1, ATP-dependent translocase ABCB1; test: Inhibition of ABCB1 in human KBVIN cells assessed as potentiation of vincristine-induced cytotoxicity at 8 uM after 72 hrs by SRB assay relative to control; type: cell-based
[22] = target: T1, ATP-dependent translocase ABCB1; test: Inhibition of ABCB1 in human KBVIN cells assessed as potentiation of vincristine-induced cytotoxicity at 10 uM after 72 hrs by SRB assay relative to control; type: cell-based
HEK293 [23] = test: Downregulation of ABCB1 mRNA expression in Flp-In-293 cells transfected with full length human ABCB1 at 5 uM after 72 hrs by RT-PCR analysis; type: functional, cell-based
Procedure, shortened: (§1)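 ABCB1 mRNA measured after treating ABCB1/Flp-In-293 cells with test compounds for 72 hr. Data given as mean ± SE of three experiments, each in triplicate.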

HEK293 [24] = test: Effect on ABCB1 mRNA expression in Flp-In-293 cells at 5 uM after 72 hrs by RT-PCR analysis; type: ADME, cell-based; conditions: human, flp-in-293, 72 h; procedure, shortened: as §1

SMILES | fold change (FC) [1] | fold change (FC) [2] | fold change (FC) (HEK293 [3]) | fold change (FC) (HEK293 [4]) | fold change (FC) (HEK293 [5]) | fold change (FC) (HEK293 [6]) | fold change (FC) (HEK293 [7]) | fold change (FC) (HEK293 [8]) | fold change (FC) [9] | fold change (FC) [10] | fold change (FC) [11] | fold change (FC) [12] | fold change (FC) [13] | fold change (FC) [14] | Activity (HEK293 [23]) | further results
Cc1cccc(-c2coc3c(c(O)cc4occ(-c5cccc(C)c5)c(=O)c43)c2=O)c1 | 1.58 | 2.05 | 1.5 | 1.8 | 7.8 | 9.1 | 1.2 | 1.6 | 16.1 | 10.8 | 15.6 | 21 | 1.4 | 1.6 | Active | fold change (FC) [15]: 1.1; fold change (FC) [16]: 1.4; fold change (FC) [17]: 4.7; fold change (FC) [18]: 8.8; fold change (FC) [19]: 19; fold change (FC) [20]: 23.1; fold change (FC) [21]: 7.4; fold change (FC) [22]: 29.7
COc1ccc(-c2coc3c(c(O)cc4occ(-c5ccc(OC)c(OC)c5)c(=O)c43)c2=O)cc1OC | 1.45 | 1.64 | 1 | 1.3 | 7.8 | 8.2 | 1.2 | 1.3 | 9.5 | 8.8 | 4.1 | 9.7 | 1.5 | 1.5 | Active | 
COc1ccc(-c2coc3c(c(O)cc4occ(-c5ccc(OC)cc5)c(=O)c43)c2=O)cc1 | 1.54 | 1.84 | 2.7 | 4.2 | 6.6 | 7.1 | 0.9 | 2.1 | 8.2 | 2.1 | 1.4 | 1.6 | 1.6 | 1.7 | inactive | Activity (HEK293 [24]): Non-toxic
